From ChEMBL document CHEMBL2321753, “Synthesis and biological evaluation of radioiodinated quinacrine-based derivatives for SPECT imaging of Aβ plaques” (Eur J Med Chem, 2013)

Experiments:
[1] = molecular target: Amyloid-beta precursor protein (Homo sapiens, UniProt P05067); test: Binding affinity to amyloid beta aggregate (unknown origin) by centrifugation method
How it was run: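 Aβ(1-42) aggregated at 0.25 mg/mL in pH 7.4 buffer (10 mM sodium phosphate, 1 mM EDTA), 37 °C for 42 h with shaking. [125I]ligand at 4–500 nM final (set with unlabelled compound) in 10% EtOH incubated with aggregates 2 h at room temperature. Centrifuged 16,000 rpm, 10 min; supernatant gamma-counted for bound/free ratio. Nonspecific binding with 10 µM unlabelled ligand. Kd and Bmax from Scatchard analysis.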

Heart [2] = test: Biodistribution in ddY mouse heart at 0.1 to 0.4 uCi, iv after 60 mins by gamma counting; format: ADME, organism-based; conditions: in vivo, 1 h
How it was run: (§1)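 [125I]ligand (0.1–0.4 µCi) in 100 µL PBS (pH 7.4) containing 30 µL DMSO, injected into the tail vein of ddY mice (5 weeks, 22–25 g). Mice sacrificed at 2, 10, 30 and 60 min. Organs removed, weighed and gamma-counted. Values are % injected dose per gram, except stomach as % dose per organ. Mean (SD) of 3–6 mice per time point.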

Pancreas [3] = test: Biodistribution in ddY mouse pancreas at 0.1 to 0.4 uCi, iv after 60 mins by gamma counting; format: ADME, organism-based; conditions: in vivo, 1 h; how it was run: as §1
Stomach [4] = test: Biodistribution in ddY mouse stomach assessed per organ at 0.1 to 0.4 uCi, iv after 60 mins by gamma counting; format: ADME, organism-based; conditions: in vivo, 1 h; how it was run: as §1
Lung [5] = test: Biodistribution in ddY mouse lung at 0.1 to 0.4 uCi, iv after 60 mins by gamma counting; format: ADME, organism-based; conditions: in vivo, 1 h; how it was run: as §1
Spleen [6] = test: Biodistribution in ddY mouse spleen at 0.1 to 0.4 uCi, iv after 60 mins by gamma counting; format: ADME, organism-based; conditions: in vivo, 1 h; how it was run: as §1
Intestine [7] = test: Biodistribution in ddY mouse intestine at 0.1 to 0.4 uCi, iv after 60 mins by gamma counting; format: ADME, organism-based; conditions: in vivo, 1 h; how it was run: as §1
Kidney [8] = test: Biodistribution in ddY mouse kidney at 0.1 to 0.4 uCi, iv after 60 mins by gamma counting; format: ADME, organism-based; conditions: in vivo, 1 h; how it was run: as §1
Liver [9] = test: Biodistribution in ddY mouse liver at 0.1 to 0.4 uCi, iv after 60 mins by gamma counting; format: ADME, organism-based; conditions: in vivo, 1 h; how it was run: as §1
Brain [10] = test: Biodistribution in ddY mouse brain at 0.1 to 0.4 uCi, iv after 60 mins by gamma counting; format: ADME, organism-based; conditions: in vivo, 1 h; how it was run: as §1
Blood [11] = test: Biodistribution in ddY mouse blood at 0.1 to 0.4 uCi, iv after 60 mins by gamma counting; format: ADME, organism-based; conditions: in vivo, 1 h; how it was run: as §1
Heart [12] = test: Biodistribution in ddY mouse heart at 0.1 to 0.4 uCi, iv after 30 mins by gamma counting; format: ADME, organism-based; conditions: in vivo, 0.5 h; how it was run: as §1
Pancreas [13] = test: Biodistribution in ddY mouse pancreas at 0.1 to 0.4 uCi, iv after 30 mins by gamma counting; format: ADME, organism-based; conditions: in vivo, 0.5 h; how it was run: as §1
Stomach [14] = test: Biodistribution in ddY mouse stomach assessed per organ at 0.1 to 0.4 uCi, iv after 30 mins by gamma counting; format: ADME, organism-based; conditions: in vivo, 0.5 h; how it was run: as §1
Lung [15] = test: Biodistribution in ddY mouse lung at 0.1 to 0.4 uCi, iv after 30 mins by gamma counting; format: ADME, organism-based; conditions: in vivo, 0.5 h; how it was run: as §1
Spleen [16] = test: Biodistribution in ddY mouse spleen at 0.1 to 0.4 uCi, iv after 30 mins by gamma counting; format: ADME, organism-based; conditions: in vivo, 0.5 h; how it was run: as §1
Intestine [17] = test: Biodistribution in ddY mouse intestine at 0.1 to 0.4 uCi, iv after 30 mins by gamma counting; format: ADME, organism-based; conditions: in vivo, 0.5 h; how it was run: as §1
Kidney [18] = test: Biodistribution in ddY mouse kidney at 0.1 to 0.4 uCi, iv after 30 mins by gamma counting; format: ADME, organism-based; conditions: in vivo, 0.5 h; how it was run: as §1
Liver [19] = test: Biodistribution in ddY mouse liver at 0.1 to 0.4 uCi, iv after 30 mins by gamma counting; format: ADME, organism-based; conditions: in vivo, 0.5 h; how it was run: as §1
Brain [20] = test: Biodistribution in ddY mouse brain at 0.1 to 0.4 uCi, iv after 30 mins by gamma counting; format: ADME, organism-based; conditions: in vivo, 0.5 h; how it was run: as §1
Blood [21] = test: Biodistribution in ddY mouse blood at 0.1 to 0.4 uCi, iv after 30 mins by gamma counting; format: ADME, organism-based; conditions: in vivo, 0.5 h; how it was run: as §1
Heart [22] = test: Biodistribution in ddY mouse heart at 0.1 to 0.4 uCi, iv after 10 mins by gamma counting; format: ADME, organism-based; conditions: in vivo; how it was run: as §1
Pancreas [23] = test: Biodistribution in ddY mouse pancreas at 0.1 to 0.4 uCi, iv after 10 mins by gamma counting; format: ADME, organism-based; conditions: in vivo; how it was run: as §1
Stomach [24] = test: Biodistribution in ddY mouse stomach assessed per organ at 0.1 to 0.4 uCi, iv after 10 mins by gamma counting; format: ADME, organism-based; conditions: in vivo; how it was run: as §1
Lung [25] = test: Biodistribution in ddY mouse lung at 0.1 to 0.4 uCi, iv after 10 mins by gamma counting; format: ADME, organism-based; conditions: in vivo; how it was run: as §1
Spleen [26] = test: Biodistribution in ddY mouse spleen at 0.1 to 0.4 uCi, iv after 10 mins by gamma counting; format: ADME, organism-based; conditions: in vivo; how it was run: as §1
Intestine [27] = test: Biodistribution in ddY mouse intestine at 0.1 to 0.4 uCi, iv after 10 mins by gamma counting; format: ADME, organism-based; conditions: in vivo; how it was run: as §1
Liver [28] = test: Biodistribution in ddY mouse liver at 0.1 to 0.4 uCi, iv after 10 mins by gamma counting; format: ADME, organism-based; conditions: in vivo; how it was run: as §1
Kidney [29] = test: Biodistribution in ddY mouse kidney at 0.1 to 0.4 uCi, iv after 10 mins by gamma counting; format: ADME, organism-based; conditions: in vivo; how it was run: as §1
Brain [30] = test: Biodistribution in ddY mouse brain at 0.1 to 0.4 uCi, iv after 10 mins by gamma counting; format: ADME, organism-based; conditions: in vivo; how it was run: as §1
Blood [31] = test: Biodistribution in ddY mouse blood at 0.1 to 0.4 uCi, iv after 10 mins by gamma counting; format: ADME, organism-based; conditions: in vivo; how it was run: as §1
Pancreas [32] = test: Biodistribution in ddY mouse pancreas at 0.1 to 0.4 uCi, iv after 2 mins by gamma counting; format: ADME, organism-based; conditions: in vivo; how it was run: as §1
Heart [33] = test: Biodistribution in ddY mouse heart at 0.1 to 0.4 uCi, iv after 2 mins by gamma counting; format: ADME, organism-based; conditions: in vivo; how it was run: as §1
Stomach [34] = test: Biodistribution in ddY mouse stomach assessed per organ at 0.1 to 0.4 uCi, iv after 2 mins by gamma counting; format: ADME, organism-based; conditions: in vivo; how it was run: as §1
Lung [35] = test: Biodistribution in ddY mouse lung at 0.1 to 0.4 uCi, iv after 2 mins by gamma counting; format: ADME, organism-based; conditions: in vivo; how it was run: as §1
Intestine [36] = test: Biodistribution in ddY mouse intestine at 0.1 to 0.4 uCi, iv after 2 mins by gamma counting; format: ADME, organism-based; conditions: in vivo; how it was run: as §1
Spleen [37] = test: Biodistribution in ddY mouse spleen at 0.1 to 0.4 uCi, iv after 2 mins by gamma counting; format: ADME, organism-based; conditions: in vivo; how it was run: as §1
Kidney [38] = test: Biodistribution in ddY mouse kidney at 0.1 to 0.4 uCi, iv after 2 mins by gamma counting; format: ADME, organism-based; conditions: in vivo; how it was run: as §1
Liver [39] = test: Biodistribution in ddY mouse liver at 0.1 to 0.4 uCi, iv after 2 mins by gamma counting; format: ADME, organism-based; conditions: in vivo; how it was run: as §1
Blood [40] = test: Biodistribution in ddY mouse blood at 0.1 to 0.4 uCi, iv after 2 mins by gamma counting; format: ADME, organism-based; conditions: in vivo; how it was run: as §1
Brain [41] = test: Biodistribution in ddY mouse brain at 0.1 to 0.4 uCi, iv after 2 mins by gamma counting; format: ADME, organism-based; conditions: in vivo; how it was run: as §1
[42] = n-octanol-sodium phosphate buffer partition co-efficient, log D of the compound at pH 7.4 by shake flask method; format: physicochemical
How it was run: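 Shake-flask partition between n-octanol and sodium phosphate buffer, pH 7.4, shaken 10 min at room temperature, then centrifuged. Weighed 0.5 mL samples of each layer counted. log D from the ratio of cpm per gram of octanol to cpm per gram of buffer; n = 3.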

Amyloid-beta precursor protein, sequence (P05067 whole entry): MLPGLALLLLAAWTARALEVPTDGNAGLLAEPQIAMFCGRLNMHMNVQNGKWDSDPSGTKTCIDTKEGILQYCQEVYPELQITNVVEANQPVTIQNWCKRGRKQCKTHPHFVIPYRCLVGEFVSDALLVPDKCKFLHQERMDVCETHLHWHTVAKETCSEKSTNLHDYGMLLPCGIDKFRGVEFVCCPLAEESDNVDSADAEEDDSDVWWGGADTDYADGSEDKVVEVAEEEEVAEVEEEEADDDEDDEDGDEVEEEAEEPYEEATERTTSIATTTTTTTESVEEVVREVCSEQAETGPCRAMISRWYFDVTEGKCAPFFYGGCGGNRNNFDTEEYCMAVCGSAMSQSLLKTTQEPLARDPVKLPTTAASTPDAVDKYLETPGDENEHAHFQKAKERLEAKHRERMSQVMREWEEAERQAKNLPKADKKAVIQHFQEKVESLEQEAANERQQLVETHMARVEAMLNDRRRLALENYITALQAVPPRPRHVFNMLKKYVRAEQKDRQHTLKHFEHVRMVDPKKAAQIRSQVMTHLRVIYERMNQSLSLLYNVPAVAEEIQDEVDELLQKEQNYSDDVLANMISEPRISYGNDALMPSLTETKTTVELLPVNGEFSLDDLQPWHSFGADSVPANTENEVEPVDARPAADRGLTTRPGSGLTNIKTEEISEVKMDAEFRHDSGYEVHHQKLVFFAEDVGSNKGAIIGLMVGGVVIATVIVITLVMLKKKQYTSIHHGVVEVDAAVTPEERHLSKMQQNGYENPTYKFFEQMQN

- Kd [1]: 48.4 nM
- Drug uptake (Heart [2]): 3.96 % ID/g
- Drug uptake (Pancreas [3]): 6.32 % ID/g
- Drug uptake (Stomach [4]): 1.24 %ID
- Drug uptake (Lung [5]): 25.58 % ID/g
- Drug uptake (Spleen [6]): 11.17 % ID/g
- Drug uptake (Intestine [7]): 5.59 % ID/g
- Drug uptake (Kidney [8]): 12.19 % ID/g
- Drug uptake (Liver [9]): 11.61 % ID/g
- Drug uptake (Brain [10]): 0.28 % ID/g
- Drug uptake (Blood [11]): 0.52 % ID/g
- Drug uptake (Heart [12]): 7 % ID/g
- Drug uptake (Pancreas [13]): 7.67 % ID/g
- Drug uptake (Stomach [14]): 1.48 %ID
- Drug uptake (Lung [15]): 35.64 % ID/g
- Drug uptake (Spleen [16]): 10.88 % ID/g
- Drug uptake (Intestine [17]): 4.4 % ID/g
- Drug uptake (Kidney [18]): 13.93 % ID/g
- Drug uptake (Liver [19]): 11.02 % ID/g
- Drug uptake (Brain [20]): 0.24 % ID/g
- Drug uptake (Blood [21]): 0.73 % ID/g
- Drug uptake (Heart [22]): 13.09 % ID/g
- Drug uptake (Pancreas [23]): 5.85 % ID/g
- Drug uptake (Stomach [24]): 1.33 %ID
- Drug uptake (Lung [25]): 59.55 % ID/g
- Drug uptake (Spleen [26]): 9.38 % ID/g
- Drug uptake (Intestine [27]): 2.55 % ID/g
- Drug uptake (Liver [28]): 9.7 % ID/g
- Drug uptake (Kidney [29]): 13.58 % ID/g
- Drug uptake (Brain [30]): 0.33 % ID/g
- Drug uptake (Blood [31]): 1.85 % ID/g
- Drug uptake (Pancreas [32]): 4.76 % ID/g
- Drug uptake (Heart [33]): 15.53 % ID/g
- Drug uptake (Stomach [34]): 1.18 %ID
- Drug uptake (Lung [35]): 73.08 % ID/g
- Drug uptake (Intestine [36]): 1.89 % ID/g
- Drug uptake (Spleen [37]): 6.14 % ID/g
- Drug uptake (Kidney [38]): 10.23 % ID/g
- Drug uptake (Liver [39]): 8.15 % ID/g
- Drug uptake (Blood [40]): 4.21 % ID/g
- Drug uptake (Brain [41]): 0.32 % ID/g
- logD [42]: 1.11
SMILES: CCN(CC)CCCC(C)Nc1c2ccc([125I])cc2nc2ccc(OC)cc12 (configuration not stated)
